According to ChEMBL document CHEMBL1795208 (J Med Chem, 2011):

Legend:
Assay type in all cases: functional, cell-based
[1] = Antiproliferative activity against human androgen-independent PC3MM2 cells after 72 hrs by MTS/PMS assay; conditions: PC3MM2, 72 h
Outline: (§1)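 Cells kept in Advanced DMEM/F12 (1:1) with non-essential amino acids, 2 mM L-glutamine, penicillin, streptomycin and 10% FBS at 37 °C, 5% CO2. Seeded at 2000/well, attached overnight. Compound added in DMSO across a concentration range (1% DMSO final) for 72 h. Viable cells read by MTS/PMS and normalized to 1% DMSO controls (100%). IC50 taken from separate triplicate experiments.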

[2] = Antiproliferative activity against human androgen-dependent LNCaP-LN3 cells after 72 hrs by MTS/PMS assay; conditions: LNCaP-LN3, 72 h; outline: as §1
[3] = tested on: MCF7; assay: Antiproliferative activity against human MCF7 cells expressing estrogen receptor after 72 hrs by MTS/PMS assay; conditions: MCF7, 72 h; outline: as §1
[4] = tested on: SK-BR-3; assay: Antiproliferative activity against human SKBR3 cells expressing HER2 after 72 hrs by MTS/PMS assay; conditions: SK-BR-3, 72 h; outline: as §1

COc1cccc(-c2cc(C(=O)Nc3cc4ccc(OS(C)(=O)=O)c(C)c4oc3=O)ccc2OC)c1
IC50 [1]: > 100 µM
IC50 [2]: 20 µM
IC50 [3]: 8.85 µM
IC50 [4]: 7.33 µM

COc1cccc(-c2cc(C(=O)Nc3cc4ccc(OC5CN(C(C)=O)C[C@@H](O)[C@H]5O)c(C)c4oc3=O)ccc2OC)c1 (stereo partly drawn)
IC50 [1]: 2.22 µM
IC50 [2]: 0.71 µM
IC50 [3]: 9.18 µM
IC50 [4]: 10.8 µM

COc1cccc(-c2cc(C(=O)Nc3cc4cc(OC)c(O[C@H]5OCC[C@@H](O)[C@H]5O)c(C)c4oc3=O)ccc2OC)c1
IC50 [1]: 25.4 µM
IC50 [2]: 14.9 µM
IC50 [3]: 64.5 µM
IC50 [4]: 12.5 µM

COc1cccc(-c2cc(C(=O)Nc3cc4ccc(OC5C=CCN(C(C)=O)C5)c(C)c4oc3=O)ccc2OC)c1 (stereo not drawn)
IC50 [1]: 3.73 µM
IC50 [2]: 0.9 µM
IC50 [3]: > 50 µM
IC50 [4]: > 50 µM

COc1cccc(-c2cc(C(=O)Nc3cc4ccc(OS(C)(=O)=O)c(OC)c4oc3=O)ccc2OC)c1
IC50 [2]: 0.87 µM
IC50 [3]: > 100 µM
IC50 [4]: > 100 µM

COc1cccc(-c2cc(C(=O)Nc3cc4cc(OC)c(OCC(O)CO)c(C)c4oc3=O)ccc2OC)c1 (stereo not drawn)
IC50 [3]: 20.5 µM
IC50 [4]: 19.4 µM

CNCCOc1c(OC)cc2cc(NC(=O)c3ccc(OC)c(-c4cccc(OC)c4)c3)c(=O)oc2c1C
IC50 [1]: 11.8 µM
IC50 [2]: > 100 µM
IC50 [3]: 6.23 µM
IC50 [4]: 3.15 µM

COc1cccc(-c2cc(C(=O)Nc3cc4ccc(OCCN(C)C)c(OC)c4oc3=O)ccc2OC)c1
IC50 [1]: 6.2 µM
IC50 [2]: 5.22 µM
IC50 [3]: 3.08 µM
IC50 [4]: 1.77 µM

Cc1c(OC2CCN(C)CC2)ccc2cc(NC(=O)c3cc4ccccc4[nH]3)c(=O)oc12
IC50 [1]: 11.4 µM
IC50 [2]: 11.8 µM
IC50 [3]: 0.57 µM
IC50 [4]: 0.48 µM

CO[C@@H]1[C@@H](OC(N)=O)[C@@H](O)[C@H](Oc2ccc3cc(NC(=O)c4ccc(O)c(CC=C(C)C)c4)c(=O)oc3c2C)OC1(C)C
IC50 [4]: 7.5 µM

COc1cccc(-c2cc(C(=O)Nc3cc4ccc(OC5OC(C)(C)[C@H](OC)[C@@H](O)[C@H]5O)c(C)c4oc3=O)ccc2OC)c1 (stereo partly drawn)
IC50 [3]: 18.7 µM
IC50 [4]: 7.5 µM

COc1cccc(-c2cc(C(=O)Nc3cc4ccc(OC(N)=O)c(OC)c4oc3=O)ccc2OC)c1
IC50 [1]: > 100 µM
IC50 [2]: 4.83 µM
IC50 [3]: 5.56 µM
IC50 [4]: 76.8 µM

CO[C@@H]1[C@@H](O)[C@@H](O)[C@H](Oc2ccc3cc(NC(=O)CCCCC(=O)Nc4cc5ccc(O[C@H]6OC(C)(C)[C@@H](OC)[C@H](O)[C@@H]6O)cc5oc4=O)c(=O)oc3c2C)OC1(C)C
IC50 [4]: 2 µM

CNCCOc1ccc2cc(NC(=O)c3ccc(OC)c(-c4cccc(OC)c4)c3)c(=O)oc2c1OC
IC50 [1]: 9.12 µM
IC50 [2]: 15.2 µM
IC50 [3]: 4.32 µM
IC50 [4]: 3.6 µM

CC(=O)Oc1ccc(C(=O)Nc2cc3ccc(OCCCN(C)C)c(C)c3oc2=O)cc1CC=C(C)C
IC50 [1]: 1.42 µM

COc1cccc(-c2cc(C(=O)Nc3cc4ccc(OS(=O)(=O)c5ccc(C)cc5)c(C)c4oc3=O)ccc2OC)c1
IC50 [1]: > 100 µM
IC50 [2]: 0.58 µM
IC50 [3]: > 100 µM
IC50 [4]: > 100 µM

COc1cccc(-c2cc(C(=O)Nc3cc4ccc(OC5CN(C)C[C@@H](O)[C@H]5O)c(C)c4oc3=O)ccc2OC)c1 (stereo partly drawn)
IC50 [1]: 2.99 µM
IC50 [2]: 0.59 µM
IC50 [3]: 1.85 µM
IC50 [4]: 3.92 µM

COc1cccc(-c2cc(C(=O)Nc3cc4cc(OC)c(OP(=O)(OC)OC)c(C)c4oc3=O)ccc2OC)c1
IC50 [1]: 31.3 µM
IC50 [2]: 1.36 µM
IC50 [3]: 24.2 µM
IC50 [4]: 26.5 µM

COc1cccc(-c2cc(C(=O)Nc3cc4cc(OC)c(OC5CCC[C@@H](O)[C@H]5O)c(C)c4oc3=O)ccc2OC)c1 (stereo partly drawn)
IC50 [3]: 10.1 µM
IC50 [4]: 8.18 µM

COc1cccc(-c2cc(C(=O)Nc3cc4cc(OC)c(OC(=O)N(C)C)c(C)c4oc3=O)ccc2OC)c1
IC50 [1]: 4.04 µM
IC50 [2]: 12.8 µM
IC50 [3]: 34.4 µM
IC50 [4]: 6.17 µM

COc1cccc(-c2cc(C(=O)Nc3cc4ccc(O[C@@H]5O[C@H](CO)C[C@@H](O)[C@H]5O)c(OC)c4oc3=O)ccc2OC)c1
IC50 [1]: 17.9 µM
IC50 [2]: 6.78 µM
IC50 [3]: 14.3 µM
IC50 [4]: 11.8 µM

COc1cccc(-c2cc(C(=O)Nc3cc4ccc(OC5CCN(C)CC5)c(C)c4oc3=O)ccc2OC)c1
IC50 [1]: 3.13 µM
IC50 [2]: 4.12 µM
IC50 [3]: 1.51 µM
IC50 [4]: 1.34 µM

COc1cccc(-c2cc(C(=O)Nc3cc4cc(OC)c(OC5OC(C)(C)[C@H](OC)[C@@H](O)[C@H]5O)c(C)c4oc3=O)ccc2OC)c1 (stereo partly drawn)
IC50 [1]: > 100 µM
IC50 [2]: 26.6 µM
IC50 [3]: > 100 µM
IC50 [4]: 58.8 µM

CNC(=O)Oc1ccc2cc(NC(=O)c3ccc(OC)c(-c4cccc(OC)c4)c3)c(=O)oc2c1OC
IC50 [1]: 1.68 µM
IC50 [2]: 2.37 µM
IC50 [3]: 6.54 µM
IC50 [4]: > 100 µM

COc1cccc(-c2cc(C(=O)Nc3cc4cc(OC)c(OCCCN(C)C)c(C)c4oc3=O)ccc2OC)c1
IC50 [1]: 5.4 µM
IC50 [2]: 4.71 µM
IC50 [3]: 0.7 µM
IC50 [4]: 0.49 µM

CNC(=O)Oc1c(OC)cc2cc(NC(=O)c3ccc(OC)c(-c4cccc(OC)c4)c3)c(=O)oc2c1C
IC50 [1]: 3.13 µM
IC50 [2]: 4.77 µM
IC50 [3]: 7.78 µM
IC50 [4]: 1.53 µM
